Data on 25 molecules can be found in ChEMBL document CHEMBL3616436, “Synthesis, cytotoxicity and antimicrobial activity of thiourea derivatives incorporating 3-(trifluoromethyl)phenyl moiety” (Eur J Med Chem, 2015).

Converted amounts (≈) assume the structure as drawn. A value given as a limit tells only on which side of the number the result lay.

The assay concerns Mycobacterium tuberculosis. In words: Antimycobacterial activity against p-aminosalicylic acid/isonicotinic acid hydrazide/etambutol/rifampicin-resistant Mycobacterium tuberculosis Spec. 210. In kind it is functional. In outline:
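Classical test-tube successive-dilution method in Youmans' modification of Proskauer and Beck liquid medium with 10% bovine serum. Inoculum came from 14-day cultures. DMSO stock was 10 mg/mL, diluted geometrically in medium. Tubes were incubated at 37 °C. Concentrations tested were 3.1, 6.2, 12.5, 25, 50 and 100 µg/ml. MIC is the minimum concentration inhibiting growth relative to compound-free tubes.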
Regarding `FC(F)(F)c1cccc(NC(S)=Nc2ccc(Cl)c(Cl)c2)c1`, the MIC is 50 µg/mL (≈ 137 µM).
In the case of `FC(F)(F)c1cccc(NC(S)=NCc2ccccc2)c1` it was 25 µg/mL (≈ 80.6 µM); in that of `O=C(NC(=S)Nc1cccc(C(F)(F)F)c1)c1ccccc1`, more than 100 µg/mL; in that of `FC(F)(F)c1cccc(NC(=S)Nc2ccccc2)c1`, 50 µg/mL (≈ 169 µM).
In the case of `Fc1ccc(NC(=S)Nc2cccc(C(F)(F)F)c2)cc1` it was 25 µg/mL (≈ 79.5 µM).
In the case of `Fc1cccc(NC(=S)Nc2cccc(C(F)(F)F)c2)c1` it was 25 µg/mL (≈ 79.5 µM); in that of `Fc1ccccc1NC(=S)Nc1cccc(C(F)(F)F)c1`, 100 µg/mL (≈ 318 µM); in that of `Fc1ccc(NC(=S)Nc2cccc(C(F)(F)F)c2)cc1Cl`, 50 µg/mL (≈ 143 µM).
In the case of `Cc1ccc(NC(=S)Nc2cccc(C(F)(F)F)c2)cc1Cl`, the MIC was more than 100 µg/mL.
In the case of `FC(F)(F)c1cccc(NC(=S)Nc2ccc(Cl)cc2)c1` it was more than 100 µg/mL; in that of `N#Cc1ccc(NC(=S)Nc2cccc(C(F)(F)F)c2)cc1`, more than 100 µg/mL; in that of `O=[N+]([O-])c1ccc(NC(=S)Nc2cccc(C(F)(F)F)c2)cc1`, 50 µg/mL (≈ 146 µM).
Consider `FC(F)(F)c1cccc(NC(=S)Nc2cccc(Br)c2)c1`, for which 100 µg/mL (≈ 267 µM) was the least that counted as inhibitory (MIC).
`COc1cccc(NC(=S)Nc2cccc(C(F)(F)F)c2)c1`: the MIC is more than 100 µg/mL.
In the case of `CCCCc1ccc(NC(=S)Nc2cccc(C(F)(F)F)c2)c(C)c1` it was 50 µg/mL (≈ 136 µM); in that of `COC(=O)c1ccccc1NC(=S)Nc1cccc(C(F)(F)F)c1`, more than 100 µg/mL; in that of `CCOC(=O)c1ccc(NC(=S)Nc2cccc(C(F)(F)F)c2)cc1`, more than 100 µg/mL.
In the case of `FC(F)(F)c1cccc(NC(=S)NCc2ccco2)c1` it was more than 100 µg/mL; in that of `CSCCCNC(=S)Nc1cccc(C(F)(F)F)c1`, 50 µg/mL (≈ 162 µM); in that of `FC(F)(F)c1cccc(NC(=S)NCCc2ccccc2)c1`, 50 µg/mL (≈ 154 µM).
`CCNC(=S)Nc1cccc(C(F)(F)F)c1` registered an MIC of more than 100 µg/mL.
In the case of `C=C(C)CNC(=S)Nc1cccc(C(F)(F)F)c1`, the MIC was more than 100 µg/mL.
Molecule `FC(F)(F)c1cccc(NC(=S)NC2CCCCC2)c1` came in with an MIC of more than 100 µg/mL.
The result for `FC(F)(F)c1cccc(NC(=S)Nc2cccc(Cl)c2)c1` reads 100 µg/mL (≈ 302 µM); that for `NNC(=O)c1ccncc1` [ISONIAZID], 6.25 µg/mL (≈ 45.6 µM).

The term MIC denotes the least concentration at which growth counts as inhibited.
